SKN-1 block: inhibitors of C. elegans SKN-1. C. elegans VP596 Pgst-4::GFP/RFP ratio, acrylamide-induced, 24 h. inhibition, % at 21.8 µM. 360,000 compounds, 0.49% hits;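 active means interference check ratio from 0.5 to 1.5 plus GFP to RFP signal ratio inhibition reaching or exceeding a fixed threshold, cut at about 30% in these data, passing the limit was not always enough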
pCIP destab: p/CIP protein destabilization; F442A p/CIP-EGFP cells, EGFP fluorescence, 16 h; 290,000 compounds, 0.01% hits; decrease of EGFP signal, % at 10 µM; Q05BA5;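 active means EGFP signal decrease of at least 30% at 10 µM or well 3 SD below plate mean, unless failing retest; inactive means the rest, including hits failing retest or dose response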
Target sequence (Q05BA5 1-1403): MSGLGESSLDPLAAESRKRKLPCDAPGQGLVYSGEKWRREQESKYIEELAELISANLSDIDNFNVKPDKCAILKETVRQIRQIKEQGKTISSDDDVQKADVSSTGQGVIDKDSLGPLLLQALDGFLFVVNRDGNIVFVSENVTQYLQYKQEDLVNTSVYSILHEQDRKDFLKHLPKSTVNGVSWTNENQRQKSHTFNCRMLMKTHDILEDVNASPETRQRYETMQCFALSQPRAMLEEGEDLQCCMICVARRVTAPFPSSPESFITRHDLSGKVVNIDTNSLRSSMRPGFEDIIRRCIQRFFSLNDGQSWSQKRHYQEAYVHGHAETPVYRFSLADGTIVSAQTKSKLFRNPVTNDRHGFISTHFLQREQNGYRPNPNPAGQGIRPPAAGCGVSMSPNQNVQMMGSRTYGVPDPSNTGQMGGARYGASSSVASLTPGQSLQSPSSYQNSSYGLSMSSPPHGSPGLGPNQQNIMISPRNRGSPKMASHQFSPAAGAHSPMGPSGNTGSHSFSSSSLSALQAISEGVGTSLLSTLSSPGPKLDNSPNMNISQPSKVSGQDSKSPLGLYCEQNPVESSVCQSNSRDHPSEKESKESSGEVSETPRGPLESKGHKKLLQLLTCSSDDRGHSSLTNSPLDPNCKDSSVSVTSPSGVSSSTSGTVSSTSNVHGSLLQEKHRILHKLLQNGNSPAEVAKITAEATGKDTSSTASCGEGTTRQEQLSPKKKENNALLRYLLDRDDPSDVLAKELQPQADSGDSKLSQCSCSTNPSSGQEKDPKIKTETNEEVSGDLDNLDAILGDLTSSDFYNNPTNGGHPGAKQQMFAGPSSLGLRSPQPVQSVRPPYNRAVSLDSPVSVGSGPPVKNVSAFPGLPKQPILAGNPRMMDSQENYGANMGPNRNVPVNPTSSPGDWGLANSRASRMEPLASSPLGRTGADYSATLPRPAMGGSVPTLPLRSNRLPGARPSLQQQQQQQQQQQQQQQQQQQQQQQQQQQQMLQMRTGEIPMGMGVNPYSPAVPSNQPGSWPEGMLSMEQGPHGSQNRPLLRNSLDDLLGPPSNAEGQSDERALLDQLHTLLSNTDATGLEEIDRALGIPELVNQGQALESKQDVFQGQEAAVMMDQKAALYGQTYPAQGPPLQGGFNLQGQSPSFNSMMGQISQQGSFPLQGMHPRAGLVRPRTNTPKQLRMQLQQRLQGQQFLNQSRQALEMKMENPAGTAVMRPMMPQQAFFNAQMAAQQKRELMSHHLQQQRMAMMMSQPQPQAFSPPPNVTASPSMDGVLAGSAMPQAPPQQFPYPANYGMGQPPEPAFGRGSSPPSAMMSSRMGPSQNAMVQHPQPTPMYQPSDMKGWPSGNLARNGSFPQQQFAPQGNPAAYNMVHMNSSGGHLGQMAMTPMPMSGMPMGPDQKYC
MT1-MMP act inh: inhibitors of human MT1-MMP activation | HT1080 RFP-PRO-GFP cells, GFP/RFP ratio fluorescence, overnight; percent of plate control window, DMSO zero | 360,000 compounds, 0.061% hits | GFP/RFP ratio change, % at 20 µM | AID 651647;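 active means GFP/RFP ratio change of at least 30% with cell ATP level not reduced by more than half and red fluorescence within 50% of control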
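Assay system – RFP-PRO-GFP reporter HT1080 cells · Compound dosing – single dose of 20 µM compound, 1% DMSO final · Incubation – overnight compound exposure at 37 °C · Measure – GFP/RFP fluorescence ratio · Benchmarks – DMSO wells and RFP-L50D-GFP cells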
MsrA inh: bovine MsrA inhibition; purified bovine MsrA, absorbance read-out; inhibition, % at 15.5 µM; 360,000 compounds, 0.75% hits; in the data active means inhibition above about 4.5%
bovine MsrA act: activates bovine MsrA enzyme; purified bovine MsrA, absorbance read-out; activation, % at 10.6 µM; 360,000 compounds, 0.3% hits; in the data active means activation above about 7.5%
MsrA act confirm: bovine methionine sulfoxide reductase A activation confirmed; shares compounds with bovine MsrA act; purified bovine MsrA, absorbance read-out; activation, % at 10.6 µM; 1,000 compounds, 12% hits; in the data active means activation above about 4%;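 further: enzyme coupled to thioredoxin and thioredoxin reductase with NADPH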
Hits are given with their value; n = inactive; x = no result shown; ! = a repeat was not active. Compounds with a hit are over-represented: about 1.6% of the library has one in this group of screens.

SMILES	SKN-1 block	pCIP destab	MT1-MMP act inh	MsrA inh	bovine MsrA act	MsrA act confirm
COC(=O)c1ccccc1NC(=O)c1cnc2sccn2c1=O	n	n	n	n	n	x
CC(C)(C)OC(=O)N1CCC[C@@H]1C(=O)N1CCC[C@@H]1C(=O)NCc1ccccc1	x	x	x	n	x	x
CN(C)c1ccc(C(=O)c2ccc(O)cc2O)cc1	n	n	n	n	n	x
COc1ccc(C(=O)N/C(=C\c2cn(S(=O)(=O)N(C)C)c3ccccc23)C(=O)NCCN2CCOCC2)cc1	n	n	n	4.6	18	n
COc1ccc(-c2nc(=S)[nH][nH]2)cc1OC	n	n	n	n	10	n
O=C(NCc1cccnc1)c1ccc(-c2ccc(F)c(F)c2)c2ccoc12	n	x	n	n	n	x
CC(C)[C@H](NC(=O)c1ccco1)C(=O)N1CCC[C@H]1C(=O)NCc1ccccc1	x	x	x	n	x	x
N/C(=N\OC(=O)c1ccccc1Cl)c1ccc(Cl)cc1	n	n	n	n	n	x
Brc1ccccc1OCCN1CCOCC1	n	n	n	n	9.5	n
CCN=C1NC(c2ccc(Cl)cc2)C(C(=O)OC)=C(C)N1Cc1cccc(C(F)(F)F)c1 (stereo not drawn)	x	x	x	n	x	x
O=C(c1ccc(Cl)cc1Cl)N1CCC(c2nc3c(nnn3Cc3ccco3)c(=O)[nH]2)CC1	n	n	n	n	23	n
S=c1[nH]nc(-c2ccccc2)n1/N=C/c1ccc(-c2ccccc2Cl)o1	n	n	n	n	n	x
CC/C(=N/NC(=O)c1ccc(Br)o1)c1ccc(Cl)cc1	n	n	n	n	8.3	n
CCC(Oc1ccccc1C)C(=O)N1CCCN(C)CC1 (stereo not drawn)	n	n	n	n	14	n
CCN1CCN(C2=C(NS(=O)(=O)c3ccc(NC(C)=O)cc3)C(=O)c3ccccc3C2=O)CC1	n	n	n	n	8.9	n
COCc1cc(N2CCN(C(=O)OC(C)(C)C)C[C@@H]2C)ccc1N1CC[C@@H](O)C1	x	x	x	n	x	x
COC(=O)c1cc2c(-c3ccccc3)cc3ccccn3c-2c1C(=O)OC	n	n	n	n	n	x
O=C(N/N=C/c1cccc(O)c1)c1cc(-c2ccccc2)nc2ccccc12	n	n	n	n	n	x
Fc1ccc(NC(=S)Nc2ccccc2N2CCOCC2)cc1Cl	n	n	n	n	9.7	n
O=C(CSc1ccccc1C(=O)O)NCc1ccccc1	n	n	n	n	8.1	n
CCN=C1NC(c2ccc(C(F)(F)F)cc2)C(C(=O)OC)=C(C)N1Cc1ccccc1C(F)(F)F (stereo not drawn)	x	x	x	n	x	x
CC1(C(=O)Nc2ccccc2)CCN1C(=O)Cc1ccc(-c2ccccc2)cc1 (stereo not drawn)	n	x	n	n	14	5.2
CC(=O)CCN1CCSCCS1(=O)=O	x	x	x	n	x	x
Clc1cccc(Cc2c(-c3cccc(Cl)c3)nc3ccc(Br)cn23)c1	n	x	n	n	n	x
COc1ccc(/C=C/C(=O)c2ccc(O)cc2)cc1CN1CCOCC1	n	n	n	n	n	x
SMILES	SKN-1 block	pCIP destab	MT1-MMP act inh	MsrA inh	bovine MsrA act	MsrA act confirm
Cc1ccc(C)c(N2CCN(C(c3ccccc3)c3nnnn3C(C)(C)C)CC2)c1 (stereo not drawn)	n	x	n	n	n	x
COc1ccc(C(=O)NNC(=S)NC(=O)/C=C/c2cccs2)cc1	n	n	n	n	n	x
S=c1[nH]c2ccc(Cl)cc2[nH]1	n	n	n	n	n	x
Nc1c(-c2ccccc2)cnn1-c1ccccc1	n	n	n	n	n	x
Cc1c2cnn(CC(=O)NCc3ccccn3)c(=O)c2c(C)n1Cc1ccccc1	n	n	n	n	11	n
Cc1ccc2nc(-c3ccc(NC(=O)CSCC(=O)O)cc3)sc2c1	n	n	n	n	n	x
CC(=O)Nc1ccc(S(=O)(=O)NC2=C(N3CCN(Cc4ccccc4)CC3)C(=O)c3ccccc3C2=O)cc1	n	n	n	n	8.1!	n
COc1cc(/C=C/C(=O)Nc2ccc(C(C)=O)cc2)cc(OC)c1OC	n	n	n	n	n	x
O=c1c2ccccc2sn1-c1ccc(F)cc1	n	x	n	n	12	8.3
COc1ccc(S(=O)(=O)NCc2ccc(C(=O)O)cc2)cc1	n	n	n	n	7.9	n
Nc1[nH]c(=O)ncc1-c1ccc([N+](=O)[O-])cc1	x	x	x	n	x	x
Cc1c(Cl)cccc1Nc1n[nH]c(=S)s1	n	x	n	n	9.6	n
Clc1ccc(-c2csc(-c3ccno3)n2)cc1	n	n	n	n	n	x
CCC(C)(C)n1nnnc1CN(Cc1cccs1)Cc1cc2cc(OC)ccc2[nH]c1=O	n	n	n	n	7.7	n
CCOC(=O)C1=C(C(=O)OCC)C2N(Cc3ccc(Br)cc3)c3ccccc3[C@@]23C[C@@H](C(=O)OC)N(S(=O)(=O)c2ccc(Br)cc2)C3=N1 (stereo partly drawn)	x	x	x	n	x	x
Cc1cc(Br)c2nc(-c3ccc(F)cc3)c(Cc3cccc(Cl)c3)n2c1	x	x	x	n	x	x
O=C(CSc1nc2ncccc2[nH]1)c1cccc([N+](=O)[O-])c1	n	n	n	n	8.8	n
CC1CCCN(C2=C(NS(=O)(=O)c3ccc(Br)cc3)C(=O)c3ccccc3C2=O)C1 (stereo not drawn)	n	n	n	n	8.9	n
CC(NC(=O)Cn1cccc1C(=O)c1ccccc1)c1ccccc1 (stereo not drawn)	n	n	n	n	12	n
OCCNc1nc(SCc2ccccc2)nc2sc3c(c12)CCC3	n	n	n	n	14	n
CSc1nc2[nH]c3c(c2c2nncn12)CC(C)(C)OC3	n	n	n	n	n	x
CCc1cccc(NC(=O)c2cccc3c2C(=O)N(C2CCCCC2)C3)c1	n	n	n	x	8.6	n
COc1ccc(/C=C/C(=O)NCCc2ccc(S(N)(=O)=O)cc2)cc1	n	n	n	n	13	n
Cc1nnc(NC(=O)c2nc(S(=O)(=O)Cc3ccccc3)ncc2Cl)s1	n	n	n	n	11	n
CC(=O)N=C1SC2CS(=O)(=O)CC2N1c1ccccc1Cl (stereo not drawn)	n	n	n	n	n	x
SMILES	SKN-1 block	pCIP destab	MT1-MMP act inh	MsrA inh	bovine MsrA act	MsrA act confirm
CC(=O)Nc1ccc(S(=O)(=O)NC2=C(N3CCN(C)CC3)C(=O)c3ccccc3C2=O)cc1	n	n	n	n	26	n
Cc1noc(NS(=O)(=O)c2ccc(NC(=O)c3nn(-c4ccc(F)cc4)ccc3=O)cc2)c1C	n	n	n	n	n	x
Cc1ccccc1Nc1n[nH]c(=S)s1	n	x	n	n	11	n
S=c1ncc2[nH]c(=S)[nH]c2[nH]1	n	x	n	x	7.9	6.2
O=c1[nH]nc(Cc2ccccc2)c2ccccc12	n	n	n	n	n	x
COC(=O)/C=C1\SC(=Nc2ccc(OC)cc2)NC1=O	n	n	n	n	n	x
N#Cc1cccc(-c2nnc(SCc3ccccc3C#N)o2)c1	n	n	n	n	14	n
COc1cc(-c2nc(=S)[nH][nH]2)cc(OC)c1OC	n	n	n	n	8.1	4.8
S=c1[nH]nc(Nc2cccc3ccccc23)s1	n	n	n	n	8.8	n
